Reference: paper PMC3110074 (ACS chemical neuroscience, 2011)
Where two headings read alike, the source gives them in different places.

How the values were obtained:
[1] = cited from earlier work
[2] = system: TH positive neurons in the SNpc; conditions: intraperitoneal injection; cited from earlier work
P-glycoprotein (PGP) = P-glycoprotein (PGP) (Homo sapiens, UniProt P08183); experiment: P-glycoprotein substrate assessment; format: in vitro ADME
CYP P450 3A4 = CYP P450 3A4 (Homo sapiens, UniProt P08684); conditions: read-out: IC50 CYP450 3A4
[3] = Microsomal stability, mouse; format: in vitro ADME; conditions: mouse liver microsomes
[4] = molecular target: monoamine oxidase A (MAO-A) (Homo sapiens, UniProt P21397); experiment: MAO-A inhibition; format: biochemical; conditions: read-out: IC50 MAO-A
[5] = system: striatal catecholamine levels; experiment: Striatal dopamine, DOPAC and HVA levels after MPTP; format: in vivo, C57BL/6J mice; conditions: MPTP-treated mice, 30 mg/kg, 7 days
CYP P450 2A6 = CYP P450 2A6 (Homo sapiens, UniProt P11509); experiment: P450 inhibition 2A6; format: in vitro ADME; conditions: read-out: IC50 CYP450 2A6
[6] = Microsomal stability, rat; format: in vitro ADME; conditions: rat liver microsomes
CYP P450 2B6 = CYP P450 2B6 (Homo sapiens, UniProt P20813); experiment: P450 inhibition 2B6; format: in vitro ADME; conditions: read-out: IC50 CYP450 2B6
[7] = Plasma protein binding, human; format: in vitro ADME
CYP P450 2C9 = CYP P450 2C9 (Homo sapiens, UniProt P11712); conditions: read-out: IC50 CYP450 2C9
[8] = system: p-c-jun in TH-positive neurons of the SNpc; experiment: Immunohistochemistry for TH and p-c-jun after MPTP; format: in vivo, C57BL/6J mice; conditions: single oral dose 30 mg/kg, seven hr
Procedure, shortened: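 The test compound was given orally 30 min before repeated i.p. MPTP-HCl (2 h intervals) to male C57BL/6J mice, which were killed 7 h after the first MPTP dose; three mice per group. 16 μm SN sections (bregma −3.0) were incubated overnight at 4 °C with sheep anti-TH (1:50) and rabbit anti-p-c-jun Ser73 (1:100), then 2 h with Alexa 594/488 secondaries (1:500). DAPI was used for normalisation. TH+ neurons with nuclear p-c-jun were counted.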

TYK2 = TYK2 (Homo sapiens, UniProt P29597); experiment: Ambit kinase panel screen, TYK2; format: binding; conditions: suggested from Ambit panel at 3 μM
[9] = molecular target: monoamine oxidase B (MAO-B) (Homo sapiens, UniProt P27338); experiment: MAO-B inhibition; format: biochemical; conditions: read-out: IC50 MAO-B
[10] = Plasma protein binding, monkey; format: in vitro ADME
CYP P450 1A2 = CYP P450 1A2 (Homo sapiens, UniProt P05177); experiment: P450 inhibition 1A2; format: in vitro ADME; conditions: read-out: IC50 CYP450 1A2
[11] = molecular target: Leucine Rich repeat Kinase 2 (LRRK2) (Homo sapiens, UniProt Q5S007); experiment: LRRK2 inhibition; format: biochemical; conditions: up to 10 μM
347 kinases = experiment: Ambit kinase panel screen; format: binding; conditions: 3 μM
[12] = Plasma protein binding, mouse; format: in vitro ADME
KIT V559D = KIT V559D (Homo sapiens, UniProt P10721, V559D); experiment: Ambit kinase panel screen, KIT V559D; format: binding; conditions: suggested from Ambit panel at 3 μM
Rat pharmacokinetics = format: in vivo, Sprague-Dawley rats; conditions: rats
Procedure, shortened: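 Sprague-Dawley rats (n = 3) were dosed 1 mg/kg i.v. or 2 mg/kg by oral gavage. Blood was drawn into EDTA at 5, 15 and 30 min and at 1, 2, 4, 6 and 8 h. Plasma proteins were precipitated with acetonitrile and the test compound quantified by LC-MS/MS. Noncompartmental analysis gave CL, oral bioavailability, Cmax, AUC, t1/2 and Vd.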

G2019S LRRK2 = G2019S LRRK2 (Homo sapiens, UniProt Q5S007, G2019S); experiment: G2019S LRRK2 inhibition; format: biochemical; conditions: up to 10 μM
[13] = Microsomal stability, human; format: in vitro ADME; conditions: human liver microsomes
[14] = Mouse brain penetration time course; format: in vivo, C57Bl6 mice; conditions: mice, single oral dose 30 mg/kg
[15] = system: p-c-jun in substantia nigra tissue lysate; experiment: ELISA for p-c-jun target modulation after MPTP; format: in vivo, C57BL/6J mice; conditions: MPTP-treated mice
Procedure, shortened: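 Male C57BL/6J mice (11 weeks, 25–30 g) got the test compound orally 30 min before the first of repeated i.p. MPTP-HCl doses given at 2 h intervals, and were killed 7 h after the first MPTP dose. SN nuclear extracts were made with protease and phosphatase inhibitors and protein was measured by BCA. Phospho-c-jun Ser63 in 30 μg protein was read by ELISA in duplicate against a recombinant p-c-jun standard curve. Groups were compared by two-tailed unpaired t test.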

KIT = KIT (Homo sapiens, UniProt P10721); experiment: Ambit kinase panel screen, KIT; format: binding; conditions: suggested from Ambit panel at 3 μM
CYP P450 2C19 = CYP P450 2C19 (Homo sapiens, UniProt P33261); conditions: read-out: IC50 CYP450 2C19
[16] = system: c-jun phosphorylation in ventral midbrain; experiment: Western blot for phospho-c-jun after MPTP; format: in vivo, C57BL/6J mice; conditions: MPTP-treated mice, 20 mg/kg oral
Procedure, shortened: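 Mice received the test compound orally 30 min before the first i.p. MPTP-HCl dose and were killed 7 h after that dose; two saline, three MPTP and two MPTP+compound mice. Ventral midbrain was dissected and lysed, and 30 μg nuclear-fraction protein was immunoblotted for phospho-c-jun.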

CYP P450 2E1 = CYP P450 2E1 (Homo sapiens, UniProt P05181); experiment: P450 inhibition 2E1; format: in vitro ADME; conditions: read-out: IC50 CYP450 2E1
[17] = Plasma protein binding, rat; format: in vitro ADME
[18] = system: primary mesencephalic dopaminergic neurons exposed to MPP+; format: cell-based, Sprague Dawley rat; conditions: for neuroprotective effect (TH-positive neurons): 10 μM MPP+ for 48 hr
Procedure, shortened: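 Ventral mesencephalon from E14 Sprague-Dawley rat embryos was trypsinised (0.25%, 5 min, 37 °C) and triturated. Cells were plated at 200 000/well on poly-D-lysine/laminin in DMEM/10% HIFBS, then switched after 2 h to SATO selection medium for 5 days with daily changes. Test compound (10–1000 nM) was added 15 min before 10 μM MPP+, with 48 h at 37 °C/5% CO2. Cells were fixed in 4% PFA and TH+ neurons counted blinded. Four wells per concentration, three biological replicates; one-way ANOVA.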

CYP P450 2D6 = CYP P450 2D6 (Homo sapiens, UniProt P10635); experiment: P450 inhibition 2D6; format: in vitro ADME; conditions: read-out: IC50 CYP450 2D6
PDGFR-β = PDGFR-β (Homo sapiens, UniProt P09619); experiment: Ambit kinase panel screen, PDGFR-β; format: binding; conditions: suggested from Ambit panel at 3 μM
CYP P450 2C8 = CYP P450 2C8 (Homo sapiens, UniProt P10632); experiment: P450 inhibition 2C8; format: in vitro ADME; conditions: read-out: IC50 CYP450 2C8
[19] = cited from earlier work; remark: listed apart in the source

Chain of CYP P450 2C8 (P10632 whole entry): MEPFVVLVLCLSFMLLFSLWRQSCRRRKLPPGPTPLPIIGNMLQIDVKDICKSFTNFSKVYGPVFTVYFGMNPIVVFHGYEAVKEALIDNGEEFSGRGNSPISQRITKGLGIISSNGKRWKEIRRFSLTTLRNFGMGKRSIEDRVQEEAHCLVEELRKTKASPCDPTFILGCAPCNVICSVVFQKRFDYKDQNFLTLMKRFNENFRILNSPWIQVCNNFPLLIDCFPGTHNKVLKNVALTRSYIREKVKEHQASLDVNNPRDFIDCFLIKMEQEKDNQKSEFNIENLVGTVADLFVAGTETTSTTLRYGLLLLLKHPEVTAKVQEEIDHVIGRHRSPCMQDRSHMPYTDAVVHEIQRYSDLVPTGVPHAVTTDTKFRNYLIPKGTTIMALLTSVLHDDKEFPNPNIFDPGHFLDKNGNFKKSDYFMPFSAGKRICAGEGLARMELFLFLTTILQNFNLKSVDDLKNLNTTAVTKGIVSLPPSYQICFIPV
Chain of monoamine oxidase B (MAO-B) (P27338 whole entry, species assumed): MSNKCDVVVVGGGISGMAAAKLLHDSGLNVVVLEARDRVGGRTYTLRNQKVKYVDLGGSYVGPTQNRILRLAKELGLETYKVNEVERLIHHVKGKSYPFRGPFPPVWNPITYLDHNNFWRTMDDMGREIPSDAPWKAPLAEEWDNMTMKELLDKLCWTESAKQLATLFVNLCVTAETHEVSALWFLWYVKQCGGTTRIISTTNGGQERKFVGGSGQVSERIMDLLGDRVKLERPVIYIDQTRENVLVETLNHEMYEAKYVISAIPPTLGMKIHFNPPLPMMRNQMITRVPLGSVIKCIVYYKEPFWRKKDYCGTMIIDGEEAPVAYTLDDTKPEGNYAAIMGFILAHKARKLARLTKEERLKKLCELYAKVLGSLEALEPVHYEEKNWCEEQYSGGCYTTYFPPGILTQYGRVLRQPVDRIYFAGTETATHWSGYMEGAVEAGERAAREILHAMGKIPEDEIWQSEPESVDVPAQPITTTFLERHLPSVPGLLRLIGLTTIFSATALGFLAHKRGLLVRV
Chain of CYP P450 2D6 (P10635 whole entry): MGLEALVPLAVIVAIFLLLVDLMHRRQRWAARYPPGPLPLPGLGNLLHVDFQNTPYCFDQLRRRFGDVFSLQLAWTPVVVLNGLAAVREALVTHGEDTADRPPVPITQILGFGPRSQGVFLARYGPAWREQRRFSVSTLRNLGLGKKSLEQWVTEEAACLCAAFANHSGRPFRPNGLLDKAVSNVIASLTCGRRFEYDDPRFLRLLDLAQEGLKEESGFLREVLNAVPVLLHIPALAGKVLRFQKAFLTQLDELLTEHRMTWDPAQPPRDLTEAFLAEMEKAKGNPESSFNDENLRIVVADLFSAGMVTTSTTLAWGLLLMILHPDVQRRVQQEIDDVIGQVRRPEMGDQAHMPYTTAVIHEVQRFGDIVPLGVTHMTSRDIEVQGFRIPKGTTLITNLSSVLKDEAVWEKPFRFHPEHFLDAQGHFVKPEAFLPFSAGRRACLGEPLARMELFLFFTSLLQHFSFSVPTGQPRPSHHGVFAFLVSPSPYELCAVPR
Chain of P-glycoprotein (PGP) (P08183 whole entry): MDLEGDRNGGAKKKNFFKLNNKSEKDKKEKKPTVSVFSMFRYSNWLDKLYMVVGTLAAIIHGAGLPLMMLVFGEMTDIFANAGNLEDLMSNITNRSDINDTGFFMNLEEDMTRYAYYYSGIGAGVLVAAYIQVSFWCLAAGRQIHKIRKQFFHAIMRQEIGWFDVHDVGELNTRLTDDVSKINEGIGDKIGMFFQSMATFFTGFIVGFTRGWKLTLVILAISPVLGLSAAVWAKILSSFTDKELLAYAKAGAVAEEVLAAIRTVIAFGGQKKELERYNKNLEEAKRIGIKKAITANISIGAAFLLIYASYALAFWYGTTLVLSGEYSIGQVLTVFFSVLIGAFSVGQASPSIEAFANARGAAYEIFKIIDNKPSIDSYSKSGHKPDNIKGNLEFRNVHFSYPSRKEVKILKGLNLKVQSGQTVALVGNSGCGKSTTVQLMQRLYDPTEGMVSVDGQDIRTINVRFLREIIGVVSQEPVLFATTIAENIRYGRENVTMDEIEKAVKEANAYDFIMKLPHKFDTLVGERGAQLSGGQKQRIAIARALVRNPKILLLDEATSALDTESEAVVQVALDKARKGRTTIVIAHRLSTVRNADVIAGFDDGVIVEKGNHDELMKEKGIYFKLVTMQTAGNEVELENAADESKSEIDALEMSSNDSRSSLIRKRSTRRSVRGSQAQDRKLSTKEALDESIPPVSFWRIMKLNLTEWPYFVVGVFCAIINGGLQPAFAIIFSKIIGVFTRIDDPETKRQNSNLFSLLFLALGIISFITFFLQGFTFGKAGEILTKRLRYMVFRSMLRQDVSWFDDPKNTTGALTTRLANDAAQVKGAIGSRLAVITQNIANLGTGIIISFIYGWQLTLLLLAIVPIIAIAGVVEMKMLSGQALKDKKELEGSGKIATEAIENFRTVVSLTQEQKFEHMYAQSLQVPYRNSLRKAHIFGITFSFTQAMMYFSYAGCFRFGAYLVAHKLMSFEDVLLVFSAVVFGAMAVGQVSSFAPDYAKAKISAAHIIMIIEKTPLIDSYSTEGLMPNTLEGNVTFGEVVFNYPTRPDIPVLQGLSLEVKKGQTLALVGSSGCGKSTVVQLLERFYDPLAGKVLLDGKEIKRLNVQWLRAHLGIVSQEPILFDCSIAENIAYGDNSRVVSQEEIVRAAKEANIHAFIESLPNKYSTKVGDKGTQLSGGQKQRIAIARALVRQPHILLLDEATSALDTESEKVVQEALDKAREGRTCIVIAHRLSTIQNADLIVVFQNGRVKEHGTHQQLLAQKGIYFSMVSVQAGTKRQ
Chain of CYP P450 1A2 (P05177 whole entry): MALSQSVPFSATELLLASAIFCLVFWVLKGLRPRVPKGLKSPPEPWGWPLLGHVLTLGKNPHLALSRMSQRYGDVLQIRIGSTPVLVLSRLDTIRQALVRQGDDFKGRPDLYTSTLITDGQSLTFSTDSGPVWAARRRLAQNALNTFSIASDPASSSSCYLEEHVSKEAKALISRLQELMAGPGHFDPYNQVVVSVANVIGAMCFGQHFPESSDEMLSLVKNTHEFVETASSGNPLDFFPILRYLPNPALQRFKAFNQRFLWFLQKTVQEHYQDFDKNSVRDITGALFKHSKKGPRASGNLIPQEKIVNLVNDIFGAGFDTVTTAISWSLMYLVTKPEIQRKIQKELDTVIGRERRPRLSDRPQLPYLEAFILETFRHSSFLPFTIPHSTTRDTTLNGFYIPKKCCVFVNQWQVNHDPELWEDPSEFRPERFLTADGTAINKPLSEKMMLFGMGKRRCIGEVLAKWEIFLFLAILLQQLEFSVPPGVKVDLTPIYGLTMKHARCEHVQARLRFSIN
Chain of CYP P450 2C19 (P33261 whole entry): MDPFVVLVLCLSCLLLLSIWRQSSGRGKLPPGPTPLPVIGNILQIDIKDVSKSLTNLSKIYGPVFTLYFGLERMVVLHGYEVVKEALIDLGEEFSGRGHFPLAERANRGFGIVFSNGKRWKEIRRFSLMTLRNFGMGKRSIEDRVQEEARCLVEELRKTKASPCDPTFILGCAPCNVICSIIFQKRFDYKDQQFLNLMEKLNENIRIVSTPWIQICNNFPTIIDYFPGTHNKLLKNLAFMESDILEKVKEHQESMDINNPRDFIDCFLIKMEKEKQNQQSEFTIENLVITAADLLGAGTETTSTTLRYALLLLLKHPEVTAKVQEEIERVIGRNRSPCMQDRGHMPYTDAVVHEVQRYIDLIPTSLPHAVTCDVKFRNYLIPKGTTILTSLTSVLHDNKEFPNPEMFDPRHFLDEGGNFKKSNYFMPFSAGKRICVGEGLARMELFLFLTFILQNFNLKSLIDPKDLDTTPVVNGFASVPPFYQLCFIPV
Chain of CYP P450 2C9 (P11712 whole entry): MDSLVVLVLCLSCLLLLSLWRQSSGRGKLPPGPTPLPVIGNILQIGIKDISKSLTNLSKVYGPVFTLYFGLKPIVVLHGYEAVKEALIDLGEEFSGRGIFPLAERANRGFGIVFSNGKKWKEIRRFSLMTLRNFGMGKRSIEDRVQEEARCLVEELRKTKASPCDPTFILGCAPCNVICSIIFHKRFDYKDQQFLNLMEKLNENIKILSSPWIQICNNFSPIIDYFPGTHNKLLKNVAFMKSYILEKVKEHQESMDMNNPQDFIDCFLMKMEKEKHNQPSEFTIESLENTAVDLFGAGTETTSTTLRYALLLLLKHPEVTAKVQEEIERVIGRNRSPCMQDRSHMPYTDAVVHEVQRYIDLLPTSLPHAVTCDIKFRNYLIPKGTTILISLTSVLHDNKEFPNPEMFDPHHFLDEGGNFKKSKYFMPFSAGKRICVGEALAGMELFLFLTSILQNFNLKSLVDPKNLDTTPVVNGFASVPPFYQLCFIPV
Chain of CYP P450 2B6 (P20813 whole entry): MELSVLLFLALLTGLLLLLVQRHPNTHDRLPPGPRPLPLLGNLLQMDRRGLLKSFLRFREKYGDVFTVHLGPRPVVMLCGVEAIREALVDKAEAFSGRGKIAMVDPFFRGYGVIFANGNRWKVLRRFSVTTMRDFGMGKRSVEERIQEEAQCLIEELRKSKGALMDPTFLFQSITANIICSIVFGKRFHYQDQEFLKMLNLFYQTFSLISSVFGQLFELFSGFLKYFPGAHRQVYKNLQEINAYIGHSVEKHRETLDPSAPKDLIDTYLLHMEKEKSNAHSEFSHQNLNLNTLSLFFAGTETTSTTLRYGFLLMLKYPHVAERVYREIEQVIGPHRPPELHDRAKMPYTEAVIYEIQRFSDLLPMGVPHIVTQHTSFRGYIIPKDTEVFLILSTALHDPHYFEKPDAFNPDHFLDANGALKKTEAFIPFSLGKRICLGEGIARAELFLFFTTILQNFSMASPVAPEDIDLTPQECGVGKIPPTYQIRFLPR

## C#CCN[C@@H]1CCc2ccccc21 [rasagiline]
[1]; 1 mg
  neuroprotective disease-modifying effects: possible disease-modifying effects
[1]; 2 mg dose, 1176 subjects
  neuroprotective disease-modifying effects: failed to show neuroprotective disease-modifying effects

## Oc1c2ccccc2c2c3c(cccc13)N=N2 [SP600125]
[2]
  protection in the chronic MPTP mouse model: protective

## Cc1ccc(-c2ncn(-c3ccc(Nc4nccc(-c5cccc(N6CCOCC6)c5)n4)cc3)n2)cn1 [SR-3306]
P-glycoprotein (PGP)
  P-glycoprotein (PGP) substrate: not a P-glycoprotein (PGP) substrate
CYP P450 3A4
  IC50: > 50 µM
[3]
  microsomal stability: 26 min
[4]
  IC50: > 50 µM
[5]
  protection of striatal DOPAC levels: some protection
  protection of striatal dopamine levels: not able to demonstrate protection
  protection of striatal homovanillic acid (HVA) levels: not able to demonstrate protection
CYP P450 2A6
  IC50: > 50 µM
[6]
  microsomal stability: 30 min
CYP P450 2B6
  IC50: > 50 µM
[7]
  plasma protein binding: 88%
CYP P450 2C9
  IC50: > 50 µM
[8]
  number of p-c-jun positive cells compared to MPTP treated mice: dramatic decrease (four-fold)
TYK2
  Kd: < 1 µM
[9]
  IC50: > 50 µM
[10]
  plasma protein binding: 96%
CYP P450 1A2
  IC50: > 50 µM
[11]
  inhibition of LRRK2: not inhibited
347 kinases
  number of kinases with any hit: 35 out of the 347
[12]
  plasma protein binding: 86%
KIT V559D
  Kd: < 1 µM
Rat pharmacokinetics; 1 mg/kg i.v.
  clearance rate: 14 mL/min/kg
Rat pharmacokinetics; 2 mg/kg p.o. vs 1 mg/kg i.v.
  oral bioavailability (%F): 31%
G2019S LRRK2
  inhibition of G2019S LRRK2: not inhibited
[13]
  microsomal stability: 28 min
[14]; 4 hr
  brain concentration: 3000 nM
[14]; 8 hr
  brain concentration above the >90% neuroprotective concentration: 7 fold
[14]; 24 hr
  brain concentration: 230 nM
[15]; 10 mg/kg oral
  p-c-jun levels in the ventral midbrain by ELISA: no effect
[15]; 20 mg/kg oral, p< 0.01
  p-c-jun levels in the ventral midbrain by ELISA: statistically significant reduction
[15]; 30 mg/kg oral, p < 0.001
  p-c-jun levels in the ventral midbrain by ELISA: statistically significant reduction
KIT
  Kd: < 1 µM
CYP P450 2C19
  IC50: > 50 µM
[16]
  phospho-c-jun signal by Western blot: decrease in the phospho-c-jun signal
CYP P450 2E1
  IC50: > 50 µM
[17]
  plasma protein binding: 97%
[18]; 300 nM
  neuroprotective effect (TH-positive neurons): greater than 90%
[18]; 1000 nM in the absence of MPP+
  effect on number of TH-positive neurons, compound alone: no effect compared to control
[18]; 1000 nM
  neuroprotective effect (TH-positive neurons): greater than 90%
CYP P450 2D6
  IC50: > 50 µM
PDGFR-β
  Kd: < 1 µM
CYP P450 2C8
  IC50: > 50 µM

## N[C@@H](Cc1ccc(O)c(O)c1)C(=O)O [L-DOPA, levodopa]
[19]
  initial response rates: ~90%
